Data as given in the EternaBench riboswitch data.

Test system: MS2 coat protein
Test: apparent Kd, MS2 coat protein; higher = weaker binding; RNA-MaP array; FMN 200 µM where present
How it was run: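 The titrant was SNAP-549-labelled MS2 coat protein, run from 0.7 or 1.5 nM in doubling steps to 3 µM. It was applied to designs transcribed by stalled E. coli RNA polymerase on Illumina sequencing-chip clusters, without ligand first and then with constant ligand, in 100 mM Tris-HCl pH 7.5, 80 mM KCl, 4 mM MgCl2, BSA, DTT, yeast tRNA and Tween-20. The apparent Kd is the median of filtered per-cluster binding-curve fits, with green signal normalised to red-channel RNA signal and control-cluster median Fmax.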

[1] = designed as: OFF switch for flavin mononucleotide, no ligand
[2] = ligand present: flavin mononucleotide, designed as: OFF switch for flavin mononucleotide
[3] = designed as: ON switch for flavin mononucleotide, no ligand
[4] = ligand present: flavin mononucleotide, designed as: ON switch for flavin mononucleotide

| Sequence | apparent Kd [1] | apparent Kd [2] | apparent Kd [3] | apparent Kd [4] |
| --- | --- | --- | --- | --- |
| AACGAGGCAGGAUAUACAUGAGGAUCACCCAUGUGCUUGCAUGGCGUGGGAAGUCAACGUAGAAGGGCCAUGCC | 75.7 nM | 89.4 nM | – | – |
| AACGCGUCAGGAUAUGCCAUAAAUUACCUAGUACGACCAUAGCAGAAGGGACAUGAGGAUCACCCAUGUGGGUA | 92 nM | 67.6 nM | – | – |
| AACUAAGAAUUAAUGGUGACUGACAGAAGGCAAUAGAAUGAGACCGACAUGAGGAUCACCCAUGUUGAGGAUAUGUCUUGCUAC | 6.59 nM | 7.2 nM | – | – |
| AACUAGCUAGGAUAUACAUGAGGAUCACCCAUGUAAAAAAAAAAAAAAAAAUUUUUAUGUAGAAGGAGCUAGUA | 34 nM | 41.2 nM | – | – |
| AACUCACAUGAGGAUCACCCAUGUGAGGAUAUAUAAAUAUAUAUGUUAUUGUAUGUUUGUAGAAGGCGCGUGAU | 38.6 nM | 43.1 nM | – | – |
| AACUCGUCAGGAUAUGCGCGCAGUUGCUGCGCUUCGCCGUUGCAGAAGGGACAUGAGGAUCACCCAUGUAGGUC | 35.8 nM | 43.5 nM | – | – |
| AAGAAACAUGAGGAUCACCCAUGUCACCUCACACGAGGAUAUCUGAAUCGAUUAGAUUACGGAGAAGGCGUGAGAA | – | – | 30.2 nM | 18.3 nM |
| AAGAAACAUGAGGAUCACCCAUGUGAGGAUAUGAAAAAGAAAAGAAAAGAAAGAAGAAUCAGAAGGCACAAAGG | 30.8 nM | 45.1 nM | – | – |
| AAGAAACAUGAGGAUCACCCAUGUGAGGAUAUGUAAAAUAAAAUAAAAUAAAUAAUAAACAGAAGGCACAAAGG | 68 nM | 76.5 nM | – | – |
| AAGAAAUGGGAGUGAUUUGGUUCCGAGGAUAUAGGCAUCGGUACAUGAGGAUCACCCAUGUUCGACUAGAAGGCGGACGGGUCC | – | – | 169 nM | 20.4 nM |
| AAGAAGUAAGGAUAUGCAUGGCGGGACUUGCGUCGUGGCGUGCAGAAGGUACAUGAGGAUCACCCAUGUAAAGA | 27.2 nM | 15.4 nM | – | – |
| AAGAAGUCAGGAUAUCCAUGGCGGCACUUGCGUGGUGGCGUGGAGAAGGGACAUGAGGAUCACCCAUGUAAAGA | 51.4 nM | 35.8 nM | – | – |
| AAGAAGUCAGGAUAUGCUAAAGAAAUAAAAAGAAAGAAAGAACAUGAGGAUCACCCAUGUAGAAGGGACAAGAA | 42.9 nM | 40.6 nM | – | – |
| AAGAAGUGAGGAUAUCGAAGACAAAAAAAAAAAAAGUCGAACGAGAAGGCACAUGAGGAUCACCCAUGUAAGAA | 30.2 nM | 33.4 nM | – | – |
| AAGAAGUUAGGAUAUGCAUGGCGGGACUUGCGUCGUGGCGUGCAGAAGGAACAUGAGGAUCACCCAUGUAAAGA | 29.1 nM | 18.3 nM | – | – |
| AAGAAUAGAAAGAUUAAUAUGAAUACAUGAGGAUCACCCAUGUAGGAUAUCGACGUCAAUGACGUCGAGAAGGACAUAAAUAAU | 9.7 nM | 9.09 nM | – | – |
| AAGACGUGGGAAGGAUAUCUGGAAUAUCGGUCGAGAGAAGGUCCCUCGACAUGAGGAUCACCCAUGUAACGCGGUCUACCGUGU | – | – | 596 nM | 494 nM |
| AAGACUAGAGGAUAUACAUGAGGAUCACCCAUGUAACUGUCAGAAAACUGACGGAGAUGUAGAAGGCUAGUCAA | 17.7 nM | 34.7 nM | – | – |
| AAGAGACAUCAGAAGGGAACCCAAACGCGCGGUUCAGGAUAUGAGAUCUUAUGUAGUUCGACAUGAGGAUCACCCAUGUCCGCG | – | – | 101 nM | 8.22 nM |

| Sequence | apparent Kd [1] | apparent Kd [2] | apparent Kd [3] | apparent Kd [4] |
| --- | --- | --- | --- | --- |
| AAGAUGCGGGUAGGAUAUGGGAAUUAAUAAAGACCAGAAGGACUGGUCACACAACAUGAGGAUCACCCAUGUGUGUGUAGUGAA | 12.4 nM | 10.9 nM | – | – |
| AAGCGAAAGCUAAAAUAUCUAUCAGAGGAUAUUUAUGAUACAUGAGGAUCACCCAUGUGGCGCUGGGAGAAGGCUGAUAGAUAA | – | – | 12.9 nM | 6.79 nM |
| AAGCUGCGCCAGAAGGGACCGACAUGAGGAUCACCCAUGUCCACAAGAGUCAGGAUAUGGCGUGGAGGCUCGUUCAAGUCCAGG | – | – | 13.5 nM | 5.73 nM |
| AAGCUGCGCCAGAAGGGACCGACAUGAGGAUCACCCAUGUCCACAAGAGUCAGGAUAUGGCGUGGAGGCUCGUUUAAGUCCAGG | – | – | 11.1 nM | 5.19 nM |
| AAGGAAACCACAGGAUAUGGCUAGAAUAUCUAGCCAGAAGGGUGGUCGAAACCAUGUAAAUACAUGAGGAUCACCCAUGUGUCC | – | – | 345 nM | 378 nM |
| AAGGAUAGAGGAUAUACAUAGAUACAGAUUCAUGUAGAAUUACAUGAGGAUCACCCAUGUAGAAGGCUAUCCUA | 635 nM | 29 nM | – | – |
| AAGGAUAGAGGAUAUACAUAGAUACAGAUUCAUGUAGUCCUACAUGAGGAUCACCCAUGUAGAAGGCUAUCCUA | 15.6 nM | 83.8 nM | – | – |
| AAGGAUAGAGGAUAUGCAUAGAUACAGAUUCAUGUAGAACUACAUGAGGAUCACCCAUGUAGAAGGCUAUCCUA | 18.6 nM | 50.8 nM | – | – |
| AAGGAUCGAGGAUAUACAUAGAUACAGAUACAUGUAGACCUACAUGAGGAUCACCCAUGUAGAAGGCGAUCCUA | 22.4 nM | 54.7 nM | – | – |
| AAGGCGGCUCAGGCCGAGUUUCGCAGAAGGGCACAUGAGGAUCACCCAUGUACCUGGUCUGAUGUGCAGGAUAUGUGAGUCAGC | 5.6 nM | 10.4 nM | – | – |
| AAGGGUAGGCAGGAUAUCCAGGUCGACACCGCGGGAGAAGGGCUUACAUGAGGAUCACCCAUGUAGGGUGCGAU | 177 nM | 129 nM | – | – |
| AAGGUGUUAGGAUAUCGUAGUUUGUGGCAGACGGGAUUUUGCGAGAAGGAACAUGAGGAUCACCCAUGUCGGAU | 28.4 nM | 28.2 nM | – | – |
| AAGUAGACGGUGAGGAUAUAGGUCGAAUGACCGAUCUAGAAGGCACAUGAGGAUCACCCAUGUGGGUAACGUCG | 17.8 nM | 20.7 nM | – | – |
| AAGUAGGUAGGAUAUACAUGGAUAUACAUUCAUGUGGACCUACAUGAGGAUCACCCAUGUAGAAGGACCUAAUA | 43.2 nM | 41.6 nM | – | – |
| AAGUCUGUACGAGGAUAUCAGUUGUAUCUAGAUUCAACAUGAGGAUCACCCAUGUUGCAAUAGGGUGAGAAGGCGUGUGGGCAA | – | – | 101 nM | 25.3 nM |
| AAGUGCCUGUCGAUGCUCGACAUGAGGAUCACCCAUGUACAGCAGGAUAUGCAGAACUACCUCGUGCAGAAGGGCUGUACCAAU | 97.1 nM | 80.1 nM | – | – |
| AAGUGUGCCUAGGAUAUGUUCGGCCAAGGUCAUACAGAAGGAGGCACAUGAGGAUCACCCAUGUAGUGUCCAAC | 118 nM | 29.4 nM | – | – |
| AAUAAACAUGAGGAUCACCCAUGUAAAUGGGCGAUAGGAUAUGCGAAAAUAAAGAAAGAAGCAGAAGGAUCGAAGA | – | – | 846 nM | 509 nM |
| AAUAAACAUGAGGAUCACCCAUGUCCCACCAGCCAAGGAUAUGGGCCCGCCGCACAGGUACCAGAAGGUGGCUGCC | – | – | 165 nM | 55.7 nM |

| Sequence | apparent Kd [1] | apparent Kd [2] | apparent Kd [3] | apparent Kd [4] |
| --- | --- | --- | --- | --- |
| AAUAAACUCACAGGAUAUAGCAUAGUCGGCGUGAACUUAAUGGCGACUAUGCUAGAAGGGUGACCACAUGAGGAUCACCCAUGU | – | – | 710 nM | 149 nM |
| AAUAACAGAGGAUAUACUAUUUUAUGUAUUUAUUAUUUUGAACAUGAGGAUCACCCAUGUAGAAGGCUGAAUGA | 26.4 nM | 22 nM | – | – |
| AAUAACAGAGGAUAUACUAUUUUAUGUGUUUAUUGUUUUGAACAUGAGGAUCACCCAUGUAGAAGGCUGAAUGA | 29.9 nM | 35.8 nM | – | – |
| AAUAACAGAGGAUAUACUAUUUUAUGUGUUUGUUAUUUUAAACAUGAGGAUCACCCAUGUAGAAGGCUGAAUAA | 24.3 nM | 22.1 nM | – | – |
| AAUAACAGAGGAUAUACUAUUUUAUGUGUUUGUUAUUUUGAACAUGAGGAUCACCCAUGUAGAAGGCUGAGUAA | 28.8 nM | 28.9 nM | – | – |
| AAUAACAGAGGAUAUACUAUUUUAUGUGUUUGUUGUUUUGAACAUGAGGAUCACCCAUGUAGAAGGCUGAAUGA | 28.8 nM | 30.7 nM | – | – |
| AAUAACAGAGGAUAUACUGUUUUAUGUGUUUAUUGUUUUAAACAUGAGGAUCACCCAUGUAGAAGGCUGAAUAA | 27.4 nM | 27.8 nM | – | – |
| AAUAACAGAGGAUAUACUGUUUUAUGUGUUUGUUAUUUUGAACAUGAGGAUCACCCAUGUAGAAGGCUGAUUGA | 50 nM | 44.9 nM | – | – |
| AAUAAGCAAGGAUAUACGACGCAGAGCGUCAGUGGGCGAUGACAUGAGGAUCACCCAUGUAGAAGGUGCACAUC | 93.9 nM | 208 nM | – | – |
| AAUAUGAGCUGGAAUAUAAACCUGACAUGAGGAUCACCCAUGUAGGAUAUCAGCACGAUAAGUGCUGAGAAGGACAACCAGCUC | 14 nM | 14.5 nM | – | – |
| AAUAUGUUGCAGAAGGUUAUAUUUAUAACGUUCCUCAUGACAUGAGGAUCACCCAUGUAAUUGUUGAAGGAUAUGCAAUAUAUU | 5.41 nM | 5.62 nM | – | – |
| AAUAUGUUGCAGAAGGUUAUAUUUUUUUAGUACCUCAUUACAUGAGGAUCACCCAUGUAAAUGAUGAAGGAUAUGCAAUAUAUU | 19.3 nM | 16.4 nM | – | – |
| AAUAUGUUGCAGAAGGUUAUAUUUUUUUCGUACCUCAUGACAUGAGGAUCACCCAUGUAUUUGUUGAAGGAUAUGCAAUAUAUU | 21.5 nM | 17.7 nM | – | – |
| AAUCAGCGGAACUUGACAUCCCUACAUGAGGAUCACCCAUGUCAGGAUAUAUGCUCUCGAGCUGCAUAGAAGGGACAUAGUGGG | 50.6 nM | 71.3 nM | – | – |
| AAUCGAUGAUCAGGAUAUGUGGAGCCUCUAAGCGAAGAGGCGUACAUGAGGAUCACCCAUGUGACACAGAAGGGAUACAUGCGG | – | – | 64.2 nM | 8.2 nM |
| AAUCUGUCGGUAGGAUAUCAGUUUGGAGAGCCGACAUGAGGAUCACCCAUGUACAGAAUCAAGGGUGAGAAGGACCGGGUAGUU | – | – | 90.7 nM | 78.6 nM |
| AAUGAUUGAUGAGGAUAUUGUGGUGAAACACGACGAGAAGGCAUAUGUCACAUGAGGAUCACCCAUGUGAGCUUUGUGGAUAUA | 25 nM | 28.9 nM | – | – |
| AAUGGCAUAGAGAAGGCGCCGCAGCUCUUCCUCCCAUCCCAACGACAUGAGGAUCACCCAUGUAGCGAGGAUAUCUAUACCGUU | 6.91 nM | 14.1 nM | – | – |
